# Published values pooled from the literature.
# Protocols differ between the studies behind these lines.
# Sample: plasma
Structure (SMILES),system,setting,half-life [min]
O=c1c(O)c(-c2ccc(O)c(O)c2)oc2cc(O)cc(O)c12,human,"oral, 500 mg, single dose, fasted, healthy volunteers",376
CC(C)(Sc1ccncc1-c1ccc(C#N)c2ccccc12)C(=O)O,male human,"oral, 20 mg, single dose, fasted, healthy volunteers",654
CC(C)n1cc(C#N)c2cc(-n3cc(C(=O)O)cn3)ccc21,male human,"oral, 600 mg, single dose, fasted, healthy volunteers",714
CC(C)[C@](O)(c1ccc2cc(OC(F)F)c(OC(F)F)cc2c1)c1c[nH]nn1,female human,"oral, 750 mg, single dose",408
COc1cc(C(=O)NC2CCN(C)CC2)c(F)cc1Nc1ncc(C(F)(F)F)c(Oc2cccc3c2C(=O)N(C)C3)n1,human,"oral, 300 mg, multiple doses, once daily, patients",1300
C[C@@H](Nc1cc(F)cc(F)c1)c1cc(C(=O)N(C)C)cc2c(=O)cc(N3CCOCC3)oc12,human,"oral, 240 mg, single dose, patients",374
COc1ccc(Oc2cc(N(C)CCOc3ccc(CC4SC(=O)NC4=O)cc3)ncn2)cc1 (stereo not drawn),male human,"oral, 0.5 mg, multiple doses, once daily, steady state",424
CO[C@H]1/C=C\C=C(/C)C(=O)NC2=CC(=O)C(NCCN(C)C)=C(C[C@@H](C)C[C@H](OC)[C@H](O)[C@@H](C)/C=C(\C)[C@@H]1OC(N)=O)C2=O,human,"intravenous, 12 mg/m², patients, infusion",846
COCCOc1cnc2ccn([C@H](C)c3nnc4c(F)cc(-c5cnn(C)c5)cn34)c(=O)c2c1,human,"oral, 100 mg, multiple doses, once daily, patients",546
CO[C@@H]1[C@H](OC(=O)N2CC(CCN3CCOCC3)C2)CC[C@]2(CO2)[C@H]1[C@@]1(C)O[C@@H]1CC=C(C)C,human,"subcutaneous, 0.6 mg, single dose, healthy volunteers",33.6
c1cnc2ccc(Nc3nc(NC4CC4)c4nc[nH]c4n3)cc2c1,human,"oral, 100 mg/m², patients",216
CC(C)(O)c1ccccc1-c1ccc2[nH]c(/C=C/c3ccc(C(F)(F)F)cc3)nc2c1,male human,"oral, 2 mg, single dose, fasted, healthy volunteers",2870
CN(C)Cc1ccc(S(=O)(=O)n2ccc(/C=C/C(=O)NO)c2)cc1,human,"oral, patients",~240
CCOc1ccc(Cc2cc([C@@H]3O[C@H](CO)[C@@H](O)[C@H](O)[C@H]3O)ccc2Cl)cc1,human,"oral, 10 mg, multiple doses, steady state, healthy volunteers",626
Cn1cc(-c2ccc(S(=O)(=O)[C@@H]3C[C@@H](C(=O)NC4(C#N)CC4)N(C(=O)C4(C(F)(F)F)CC4)C3)c(C(F)(F)F)c2)cn1,human,"oral, 3 mg, single dose, fasted, healthy volunteers",341
CO[C@H]1CC[C@H](N2C(=O)CNc3ncc(-c4ccc(C(C)(C)O)nc4)nc32)CC1,human,"oral, 15 mg, patients",201
NS(=O)(=O)NCCNc1nonc1C(=NO)Nc1ccc(F)c(Br)c1,human,"oral, 300 mg, multiple doses, twice daily, steady state, patients",234
COc1ccc([C@@H]2CN(C(=O)[C@@H](O)CO)C[C@@]2(C)[C@@H](C)O)cc1OC1CN(c2ccc(C)cn2)C1,human,"oral, 0.1 mg, single dose, healthy volunteers",584
